Assay results published in ChEMBL document CHEMBL1122665, “Synthesis of thyrotropin-releasing hormone analogues. 1. Complete dissociation of central nervous system effects from thyrotropin-releasing activity” (1984).
Non-standard residues stand in square brackets, D forms with d. Residues, ends and D or L forms follow the SMILES beside them. *: point of attachment. Cha = N[C@@H](CC1CCCCC1)C(=O)O; pGlu = O=C1CC[C@@H](C(=O)O)N1; Nle = CCCC[C@H](N)C(=O)O; Nva = CCC[C@H](N)C(=O)O; Abu = CC[C@H](N)C(=O)O; tBu = CC(C)(C)*

Experiments:
[1] = system: Rattus norvegicus; assay: Evaluated for hormonal (TSH) releasing activity in adult male albino rats after single intraperitoneal injection using radioimmunoassay; np -significant but not parallel TSH response to the lower and upper doses used; assay type: functional, organism-based
In short: (§1)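 Two-point assay in adult male albino rats: single ip injection at 1 and 10 μg. Blood drawn 15 min post-injection. Serum TSH measured by radioimmunoassay (NIAMDD rat TSH-RIA system). Relative potency expressed in percent, with synthetic TRH reference set at 100%.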

[2] = system: Rattus norvegicus; assay: Inhibition of haloperidol catalepsy by less than 50% in a dose of 80 mg/kg, iv in adult male Wistar rats; assay type: functional
[3] = Evaluated for hormonal (TSH) releasing activity in adult male albino rats after single intraperitoneal injection using radioimmunoassay; assay type: functional; in short: as §1
[4] = system: Rattus norvegicus; assay: Anticataleptic effect at effective dose after intravenous administration in adult male Wistar rats; assay type: functional
In short: (§2)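 Haloperidol catalepsy induced in adult male Wistar rats by 4 mg/kg ip. Analogues given iv at 5 to 80 mg/kg, 2 h after haloperidol. Read-out is inhibition of catalepsy, taken as a measure of dopaminergic stimulation. Synthetic TRH served as reference standard.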

[5] = system: Rattus norvegicus; assay: Evaluated for hormonal (TSH) releasing activity in adult male albino rats after single intraperitoneal injection using radioimmunoassay; np- significant activity but not parallel TSH response to the lower and upper doses used; assay type: functional, organism-based; in short: as §1
[6] = system: Rattus norvegicus; assay: Evaluated for hormonal (TSH) releasing activity in adult male albino rats after single intraperitoneal injection using radioimmunoassay; np-significant activity but not parallel TSH response to the lower and upper doses used; assay type: functional, organism-based; in short: as §1
[7] = system: Rattus norvegicus; assay: Anticataleptic effect at effective dose after intravenous administration in adult male Wistar rats.; assay type: functional; in short: as §2
[8] = Rattus norvegicus, iv, read-out: ED50

SMILES	inhibition in vivo at 80 mg/kg [2]	Activity [3]	ED50 [4, 8]	other results
CCCCCCCC[C@H](NC(=O)[C@@H]1CCC(=O)N1)C(=O)N1CCC[C@H]1C(N)=O	0%			Activity [1]: Significant but not parallel
CCCCCCCCCCNC(=O)[C@H]1CCCN1C(=O)[C@@H](CC(C)C)NC(=O)[C@H]1CCC(=O)N1	10%	0%		
CC(C)C[C@H](NC(=O)[C@@H]1CCC(=O)N1)C(=O)N1CCC[C@H]1C(N)=O [listing 1 of 2 here]		2.7%		ED50 [4]: 40 mg/kg
CC(C)C[C@@H](NC(=O)[C@@H]1CCC(=O)N1)C(=O)N1CCC[C@H]1C(N)=O		0%	> 80 mg/kg	
CC(C)C[C@@H](NC(=O)[C@H]1CCC(=O)N1)C(=O)N1CCC[C@@H]1C(=O)NCCN(C)C	10%	0%		
C[C@@H](O)[C@H](NC(=O)[C@@H]1CCC(=O)N1)C(=O)N1CCC[C@H]1C(N)=O ([pGlu]-Thr-Pro-NH2)		25.7%	80 mg/kg	
NC(=O)[C@@H]1CCCN1C(=O)[C@H](Cc1ccccc1)NC(=O)[C@@H]1CCC(=O)N1 ([pGlu]-Phe-Pro-NH2)	40%			
CCCC[C@H](NC(=O)[C@@H]1CCC(=O)N1)C(=O)N1CCC[C@H]1C(N)=O ([pGlu]-[Nle]-Pro-NH2)		3.8%	16.8 mg/kg	
COC(=O)[C@H]1CCCN1C(=O)[C@@H](CC(C)C)NC(=O)[C@H]1CCC(=O)N1	0%	0%		
NC(=O)[C@@H]1CCCN1C(=O)[C@@H]1CCCN1C(=O)[C@H]1CCC(=O)N1				Activity [5]: Significant but not parallel
CCNC(=O)[C@H]1CCCN1C(=O)[C@@H](CC(C)C)NC(=O)[C@H]1CCC(=O)N1		0%	56.6 mg/kg	
CC[C@H](NC(=O)[C@@H]1CCC(=O)N1)C(=O)N1CCC[C@H]1C(N)=O ([pGlu]-[Abu]-Pro-NH2)		0%	≥ 80 mg/kg	
CCC[C@H](NC(=O)[C@@H]1CCC(=O)N1)C(=O)N1CCC[C@H]1C(N)=O ([pGlu]-[Nva]-Pro-NH2)		0%	11.4 mg/kg	
CC(C)C[C@H](NC(=O)[C@@H]1CCC(=O)N1)C(=O)N1CCC[C@H]1C(N)=O [listing 2 of 2 here]		0%	70 mg/kg	
CC(C)C[C@@H](NC(=O)[C@H]1CCC(=O)N1)C(=O)N1CCC[C@@H]1C(=O)O	0%	0.1%		
CC(C)[C@H](NC(=O)[C@@H]1CCC(=O)N1)C(=O)N1CCC[C@H]1C(N)=O ([pGlu]-Val-Pro-NH2)		3.1%	> 80 mg/kg	
CC(C)C[C@@H](NC(=O)[C@H]1CCC(=O)N1)C(=O)N1CCCC1	20%			Activity [6]: Significant but not parallel
NC(=O)[C@@H]1CCCN1C(=O)[C@H](CC1CCCCC1)NC(=O)[C@@H]1CCC(=O)N1 ([pGlu]-[Cha]-Pro-NH2)	20%	45.6%		
C[C@H](NC(=O)[C@@H]1CCC(=O)N1)C(=O)N1CCC[C@H]1C(N)=O ([pGlu]-Ala-Pro-NH2)	0%	0%		
NC(=O)[C@@H]1CCCN1C(=O)[C@@H]1CCCN1C(=O)[C@@H]1CCC(=O)N1			80 mg/kg	
NC(=O)[C@@H]1CCCN1C(=O)[C@H](Cc1c[nH]cn1)NC(=O)[C@@H]1CCC(=O)N1 [PROTIRELIN]	40%	100%		ED50 [7]: 113 mg/kg
CC(C)C[C@H](NC(=O)[C@@H]1CCC(=O)N1)C(=O)N1CCC[C@@H]1C(N)=O		0%	> 80 mg/kg	
CSCC[C@H](NC(=O)[C@@H]1CCC(=O)N1)C(=O)N1CCC[C@H]1C(N)=O ([pGlu]-Met-Pro-NH2)	40%	1%		
CC(C)(C)OC[C@H](NC(=O)[C@@H]1CCC(=O)N1)C(=O)N1CCC[C@H]1C(N)=O ([pGlu]-Ser(tBu)-Pro-NH2)	0%	0.2%		
NC(=O)[C@@H]1CCCN1C(=O)CNC(=O)[C@@H]1CCC(=O)N1 ([pGlu]-Gly-Pro-NH2)	10%	0%		
CC[C@H](C)[C@H](NC(=O)[C@@H]1CCC(=O)N1)C(=O)N1CCC[C@H]1C(N)=O ([pGlu]-Ile-Pro-NH2)	10%	0.2%		
